Measured values gathered from unrelated publications.
Target: Mitogen-activated protein kinase kinase kinase 14 (MAP3K14, Homo sapiens, UniProt Q99558)

O=C(NCCCN1CCOCC1)c1ccc(Nc2nccc(-c3cc4ccccc4s3)n2)cc1  remaining binding (binding; competition with immobilised ligand; 1 µM): 87%
CC1CCCN1c1nccc(-c2cnn3ncccc23)n1 (centres unmarked)  remaining binding (binding; competition with immobilised ligand; 1 µM): 100%
CCCCN(CCCC)C(=O)CN1C[C@@H](c2cc(OC)c3c(c2)OCO3)[C@H](C(=O)O)[C@H]1CC(C)(C)CCC  remaining binding (cell-free assay; competition with immobilised ligand; 1 µM): 100%
Cc1cnn2ncc(-c3ccnc(N(C)C)n3)c2c1  remaining binding (binding; 1 µM): 80%
O=C(NCc1ncc(C(F)(F)F)cc1Cl)c1ccc2c(c1)C1(CCS(=O)(=O)CC1)[C@@H](C1CC1)N2S(=O)(=O)c1ccc(F)cc1  remaining binding (cell-free assay; competition with immobilised ligand; 1 µM): 71%
COc1cnc(Nc2cccc(S(N)(=O)=O)c2)nc1N1CCN(c2ccccc2)CC1  remaining binding (binding; competition with immobilised ligand; 1 µM): 96%
CN(C)C(=O)Cn1cc(-c2nc(C3(c4ccc(-c5cnc(N)nc5)cc4)CC3)no2)cn1  remaining binding (cell-free assay; competition with immobilised ligand; 1 µM): 83%
COc1cnc(Nc2cccc(S(N)(=O)=O)c2)nc1N1CCN(c2ccccc2)C(=O)C1  remaining binding (binding; competition with immobilised ligand; 1 µM): 89%
N[C@H]1CCN(c2nccc(-c3cnn4ncccc34)n2)C1  remaining binding (binding; competition with immobilised ligand; 1 µM): 100%
O=C(Nc1c[nH]nc1C(=O)NC1CCNCC1)c1cc(F)cc(F)c1  remaining binding (binding; competition with immobilised ligand; 1 µM): 100%
CN(c1ccnc(CNc2nc(Nc3ccc4c(c3)CC(=O)N4)ncc2C(F)(F)F)n1)S(C)(=O)=O  remaining binding (cell-free assay; competition with immobilised ligand; 1 µM): 65%
O=C(c1ccc(Nc2ncc(Cl)c(-c3ccc(Cl)s3)n2)cc1)N1CCC(N2CCCC2)CC1  remaining binding (binding; competition with immobilised ligand; 1 µM): 22%
CN1CCN(c2cnc3c(C4CCN(C(=O)c5ccc(OC(F)(F)F)cc5N)CC4)ncnc3c2)CC1  remaining binding (cell-free assay; competition with immobilised ligand; 1 µM): 100%
CN(C)c1nccc(-c2cnn3ncccc23)n1  remaining binding (binding; competition with immobilised ligand; 1 µM): 74%
Nc1cnc(N2CCc3cc(S(=O)(=O)Nc4c(F)cc(Cl)cc4F)cc(N4CCCC4=O)c32)nc1  remaining binding (cell-free assay; competition with immobilised ligand; 1 µM): 75%
CN(CCCC(F)(F)F)c1nccc(-c2cnn3ncccc23)n1  remaining binding (binding; competition with immobilised ligand; 1 µM): 100%
Nc1ncc2c(n1)-c1c([nH]c3ccc(C#CC4CC4)cc13)CCCC2  remaining binding (binding; competition with immobilised ligand; 1 µM): 73%
c1cnn2ncc(-c3ccnc(N4CCC45COC5)n3)c2c1  remaining binding (binding; competition with immobilised ligand; 1 µM): 44%
C[C@@H](c1ccc(-n2cnc3c(N)ncnc32)cc1)N1CCc2nn(C)c(Cc3ccccc3)c2C1=O  remaining binding (binding; competition with immobilised ligand; 0.1 µM): 100%
C=CC(=O)N1CCC(C(=O)NCC(=O)N2CCN(c3nc(-c4cnc(N)nc4C(F)F)nc(N4CCOCC4)n3)CC2)CC1  remaining binding (binding; competition with immobilised ligand; 1 µM): 89%
